The nature of test [1]: Her2 expression decrease, cell viability multiplex – SKBR3 breast tumor cells, AlphaScreen, ATP viability, primary screen (AID 461).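 On Her2 level: lower value means less Her2 protein in the cells.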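 On viability: percent of carrier control wells set as 100% viability.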 The note with it: SKBR3 Her2 protein level, 18-24 h, measured here: SKBR3 viability, ATP luminescence, at 10 µM.
Test [2] addresses Receptor tyrosine-protein kinase erbB-2 (Homo sapiens) (UniProt P04626). The test is described as above. The note with it: 18-24 h, at 10 µM, stronger effect = lower value.
Test [3] is described as follows: reduced viability of SK-BR-3 breast cancer cells – cell-based, 24 h, human, pilot screen (AID 572;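 active means viability at or below 10% of carrier control in both of two separate runs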;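 further: compound exposure lasted between 18 and 24 h rather than exactly 24 h; 100% = carrier-treated control wells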). The conditions noted are these: SK-BR-3 viability, CellTiter-Glo luminescence, at 10 µM, stronger effect = lower value.
Test [4] is described as follows: HUVEC growth inhibition – cell-based, human, primary screen (AID 575;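 active means viability at or below 30% in both replicate assays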;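 further: 100% = median of untreated cell wells with 0.1% DMSO on each plate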). The note with it: HUVEC proliferation, CellTiter-Glo luminescence, 72 h; at 10 µM; stronger effect = lower value. The essentials: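 System – primary HUVEC, no more than 12 passages · Medium – Low-serum (2% FBS) EBM, supplemented · Times – 72 h exposure, 37 °C, 5% CO2, 30 min RT equilibration · Measured by – luminescent ATP assay · Read-out – % viability relative to median vehicle-well signal on each plate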

A short description of test [5]: H69AR cell proliferation blockers – human, duplicate replicates, primary screen (AID 580;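 active means viability at or under a set limit in both replicates, limit being median viability minus 3 SD, cut at about 48% in these data, passing the limit was not always enough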;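 further: 100% = mean luminescence of untreated wells and 0% = no signal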). The note with it: H69AR lung tumor cells viability, ATP luminescence, 72 h; at 10 µM; stronger effect = lower value.
The nature of test [6]: MRP1 drug-resistance reversers in H69AR cells – cell-based, doxorubicin co-treatment, pilot screen (AID 601;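 active means viability loss from added drug above about 55%, and viability with drug at most 40%, in both replicates, limit read from the data, passing the limit was not always enough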). The conditions noted are these: CellTiter-Glo, 72 h, at 10 µM; for differential viability (reversal): stronger effect = higher value.
Test [7] in a line: yeast transport mutant growth inhibition pilot in 384-well plates, post-Golgi transport modulator project (AID 636; in the data active means inhibition above about 31%). The conditions noted are these: absorbance 615 nm, about 18 h, stronger effect = higher value.
Test [8] is described as follows: growth suppression of yeast trafficking mutant, preliminary HTS, modulators of trafficking downstream of Golgi apparatus project, 1536-format plate, OD 615 nm (AID 637; in the data active means inhibition above about 30%). The conditions noted are these: yeast transport mutant growth, absorbance 615 nm, 18 h; stronger effect = higher value.
The mark [9] stands for this setting: H69AR cells + 2 uM doxorubicin, measured here: viability with 2 uM doxorubicin, stronger effect = lower value.
[10] abbreviates: H69AR cells, compound alone cytotoxicity.

Experimental findings from PubChem BioAssay are described below.

Activity calls are given as the source filed them.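 How the source made its calls, unless noted: active means Her2 level under about 52% in both replicate screens, with viability over 70% of control (limit read from the data); inconclusive means Her2 under the limit in one screen only, or viability under 70%; inactive means Her2 level above the set limit.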

Sequence of Receptor tyrosine-protein kinase erbB-2 (Homo sapiens) (P04626 whole entry, looked up): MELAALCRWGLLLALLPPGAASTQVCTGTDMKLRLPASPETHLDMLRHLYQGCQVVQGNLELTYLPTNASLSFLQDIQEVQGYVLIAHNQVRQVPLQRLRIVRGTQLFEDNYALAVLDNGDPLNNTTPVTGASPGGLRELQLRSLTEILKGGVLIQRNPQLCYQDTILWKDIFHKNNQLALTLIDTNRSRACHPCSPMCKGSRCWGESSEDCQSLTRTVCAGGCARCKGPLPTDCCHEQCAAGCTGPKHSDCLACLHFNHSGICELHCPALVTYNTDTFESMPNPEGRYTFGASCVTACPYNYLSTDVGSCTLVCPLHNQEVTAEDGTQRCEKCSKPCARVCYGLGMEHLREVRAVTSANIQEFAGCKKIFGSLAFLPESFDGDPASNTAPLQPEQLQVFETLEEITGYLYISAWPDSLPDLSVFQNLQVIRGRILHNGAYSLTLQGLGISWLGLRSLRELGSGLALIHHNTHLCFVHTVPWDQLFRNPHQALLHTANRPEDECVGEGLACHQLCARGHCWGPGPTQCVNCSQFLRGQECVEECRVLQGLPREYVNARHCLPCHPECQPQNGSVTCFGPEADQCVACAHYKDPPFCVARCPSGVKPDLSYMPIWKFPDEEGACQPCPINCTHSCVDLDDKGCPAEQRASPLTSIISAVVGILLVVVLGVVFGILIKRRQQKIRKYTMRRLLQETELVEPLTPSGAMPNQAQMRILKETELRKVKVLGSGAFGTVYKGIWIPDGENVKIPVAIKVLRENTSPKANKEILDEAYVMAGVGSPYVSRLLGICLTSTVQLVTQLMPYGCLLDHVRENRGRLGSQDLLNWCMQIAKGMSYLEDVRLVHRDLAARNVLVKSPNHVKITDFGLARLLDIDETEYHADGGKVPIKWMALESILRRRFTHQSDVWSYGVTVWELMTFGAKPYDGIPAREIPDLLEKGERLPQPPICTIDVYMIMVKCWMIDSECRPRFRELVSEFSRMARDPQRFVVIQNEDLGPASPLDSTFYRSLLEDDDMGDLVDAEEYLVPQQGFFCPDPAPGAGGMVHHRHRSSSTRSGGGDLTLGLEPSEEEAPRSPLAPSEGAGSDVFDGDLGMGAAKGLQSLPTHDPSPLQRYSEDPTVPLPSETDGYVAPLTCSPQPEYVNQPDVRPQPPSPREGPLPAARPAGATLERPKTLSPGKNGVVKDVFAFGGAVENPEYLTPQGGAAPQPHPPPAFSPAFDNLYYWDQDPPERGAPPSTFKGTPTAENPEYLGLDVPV

Turning to `Cc1cc(-c2ccccc2)nc2cc(C(N)=O)nn12`, the viability is 102% in test [1]; 102% (inactive) in test [3]; 101% (inactive) in test [4]; 96% (inactive) in test [5]; 87.1% in test [6] (setting [9]); 96% in test [6] (setting [10]). Moreover, the Her2 level in test [2] was 94% (inactive). In addition, in test [6] (H69AR cells + 2 uM doxorubicin), the differential viability (reversal) is 8.83% (inactive). Also, the inhibition was -2.63% (inactive) in test [7] and 1.61% (inactive) in test [8].
With `COCCN(CCOC)C(=O)c1sc2nc(-c3ccccc3)cn2c1C`, the viability in test [1] was 93%; in test [3], 93% (inactive); in test [4], 82.4% (inactive); in test [5] it was 93.1% (inactive); in test [6] (setting [9]), 82.7%; in test [6] (setting [10]) it was 93.1%. Besides, the Her2 level in test [2] is 78% (inactive). In addition, the differential viability (reversal) in test [6] (H69AR cells + 2 uM doxorubicin) was 10.4% (inactive). For the same molecule, the inhibition in test [7] was -3.82% (inactive); in test [8], -5% (inactive).
Turning to `N#C[C@@H]1[C@@H]2C(=O)N(c3ccc4c(c3)OCCO4)C(=O)[C@@H]2C2c3ccccc3C=CN21` (stereo not given in full), the viability in test [1] was 84.5%; in test [3], 84.5% (inactive); in test [4], 95.8% (inactive); in test [5], 92.8% (inactive); in test [6] (setting [9]) it was 93.6%; in test [6] (setting [10]), 92.8%. Besides, the Her2 level in test [2] was 72% (inactive). Besides, the differential viability (reversal) in test [6] (H69AR cells + 2 uM doxorubicin) is -0.82% (inactive). Further, the figures for the inhibition in test [7] and in test [8] were -0.53% (inactive) and -5.48% (inactive), respectively.
As to `CC(=O)CCc1ccc(OCCCCn2cncn2)cc1`, the viability in test [1] is 113%; in test [3], 113% (inactive); in test [4] it was 98.2% (inactive); in test [5], 92.9% (inactive); in test [6] (setting [9]) it was 89.6%; in test [6] (setting [10]) it was 92.9%. Further, in test [2], the Her2 level was 105% (inactive). Further, the differential viability (reversal) in test [6] (H69AR cells + 2 uM doxorubicin) was 3.28% (inactive). Moreover, the values for the inhibition in test [7] and in test [8] were -4.94% (inactive) and 1.59% (inactive), respectively.
For `O=C(COc1ccc2c(c1)OCO2)NC12CC3CC(CC(C3)C1)C2`, the viability is 89.5% in test [1]; 89.5% (inactive) in test [3]; 75.2% (inactive) in test [4]; 80.8% (inactive) in test [5]; 86% in test [6] (setting [9]); 80.8% in test [6] (setting [10]). Further, in test [2], the Her2 level is 93% (inactive). Further, the differential viability (reversal) in test [6] (H69AR cells + 2 uM doxorubicin) was -5.25% (inactive). The inhibition in test [7] is -5.07% (inactive); in test [8] it was -6.07% (inactive).
Take `CC1(C)OC(=O)N(c2cccnc2)C1(C)O` (stereo not given): the viability in test [1] is 117%; in test [3] it was 117% (inactive); in test [4], 100% (inactive); in test [5], 91.5% (inactive); in test [6] (setting [9]), 80%; in test [6] (setting [10]), 91.5%. Besides, the Her2 level in test [2] is 83% (inactive). In addition, the differential viability (reversal) in test [6] (H69AR cells + 2 uM doxorubicin) was 11.6% (inactive). Further, the inhibition in test [7] was -5.6% (inactive); in test [8], 3.02% (inactive).
With `CCOc1cc(C2/C(=C(/O)c3ccc(OC(C)C)cc3)C(=O)C(=O)N2CCCOC)ccc1O` (stereo not given), the viability in test [1] is 91.5%; in test [3] it was 91.5% (inactive); in test [4] it was 103% (inactive); in test [5], 99.1% (inactive); in test [6] (setting [9]), 97.4%; in test [6] (setting [10]), 99.1%. Further, in test [2], the Her2 level was 83.5% (inactive). Moreover, the differential viability (reversal) in test [6] (H69AR cells + 2 uM doxorubicin) is 1.7% (inactive). Further, the inhibition in test [7] is 1.82% (inactive); in test [8], 3.17% (inactive).
As for `COc1ccc(C)cc1NC(=O)CN1CCN(S(=O)(=O)c2ccc(Cl)cc2)CC1`, the viability in test [1] is 81.5%; in test [3], 81.5% (inactive); in test [4] it was 74.7% (inactive); in test [5], 82.6% (inactive); in test [6] (setting [9]), 57.3%; in test [6] (setting [10]), 82.6%. Further, the Her2 level in test [2] was 87% (inactive). For the same molecule, the differential viability (reversal) in test [6] (H69AR cells + 2 uM doxorubicin) is 25.3% (inactive). The inhibition is -3.55% (inactive) in test [7] and -2.17% (inactive) in test [8].
As for `O=C1c2ccccc2C(Nc2ccc3c(c2)OCCO3)N1Cc1ccco1` (stereo not given), the viability is 106% in test [1]; 106% (inactive) in test [3]; 87.7% (inactive) in test [4]; 80.7% (inactive) in test [5]; 103% in test [6] (setting [9]); 80.7% in test [6] (setting [10]). In addition, the Her2 level in test [2] was 112% (inactive). Moreover, the differential viability (reversal) in test [6] (H69AR cells + 2 uM doxorubicin) is -22.6% (inactive). For the same molecule, the inhibition in test [7] was 4.23% (inactive); in test [8], -1.5% (inactive).
Consider `CN(C)/C=C1\N=C(c2ccc(Cl)cc2Cl)OC1=O`, for which the viability in test [1] was 102%; in test [3] it was 102% (inactive); in test [4], 92.7% (inactive); in test [5], 95.9% (inactive); in test [6] (setting [9]) it was 76.3%; in test [6] (setting [10]), 95.9%. In test [2], the Her2 level is 108% (inactive). Moreover, the differential viability (reversal) in test [6] (H69AR cells + 2 uM doxorubicin) was 19.6% (inactive). For the same molecule, the inhibition in test [7] is -3.29% (inactive); in test [8], -3.97% (inactive).
As for `CC1CCC(NC(=O)C2CCN(c3cnccn3)CC2)CC1` (stereo not given), the viability was 96% in test [1]; 96% (inactive) in test [3]; 88.6% (inactive) in test [4]; 92.5% (inactive) in test [5]; 81.2% in test [6] (setting [9]); 92.5% in test [6] (setting [10]). Besides, the Her2 level in test [2] was 95% (inactive). For the same molecule, in test [6] (H69AR cells + 2 uM doxorubicin), the differential viability (reversal) was 11.3% (inactive). Moreover, the inhibition was -1.76% (inactive) in test [7] and -2.7% (inactive) in test [8].
As for `CCOC(=O)N1CCC(Nc2c(-c3ccc(C)cc3)c(=O)c2=O)CC1`, the viability was 88.5% in test [1]; 88.5% (inactive) in test [3]; 100% (inactive) in test [4]; 94.5% (inactive) in test [5]; 83% in test [6] (setting [9]); 94.5% in test [6] (setting [10]). In test [2], the Her2 level was 100% (inactive). In addition, the differential viability (reversal) in test [6] (H69AR cells + 2 uM doxorubicin) was 11.5% (inactive). Also, the inhibition is -8.42% (inactive) in test [7] and -8.73% (inactive) in test [8].
Take `O=C(CSc1nnc(C2COc3ccccc3O2)o1)N1CCCc2ccccc21` (stereo not given): the viability is 85.5% in test [1]; 85.5% (inactive) in test [3]; 60.9% (inactive) in test [4]; 92.3% (inactive) in test [5]; 95.5% in test [6] (setting [9]); 92.3% in test [6] (setting [10]). Also, the Her2 level in test [2] was 78% (inactive). Moreover, the differential viability (reversal) in test [6] (H69AR cells + 2 uM doxorubicin) was -3.22% (inactive). For the same molecule, the inhibition in test [7] is -5.26% (inactive); in test [8] it was -4% (inactive).
Turning to `COc1ccccc1N1CCN(C(=O)c2ccc3nc(-c4ccco4)c(-c4ccco4)nc3c2)CC1`, the viability in test [1] is 103%; in test [3] it was 103% (inactive); in test [4] it was 48.5% (inactive); in test [5], 69.6% (inactive); in test [6] (setting [9]), 77.6%; in test [6] (setting [10]) it was 69.6%. The Her2 level in test [2] is 79.5% (inactive). In addition, the differential viability (reversal) in test [6] (H69AR cells + 2 uM doxorubicin) is -8.06% (inactive). The results for the inhibition in test [7] and in test [8] were -4.67% (inactive) and -4.1% (inactive), respectively.
Turning to `Cc1ccc(C)c(N2CCN(Cc3nnnn3C3CCCCC3)CC2)c1`, the viability is 94% in test [1]; 94% (inactive) in test [3]; 78.1% (inactive) in test [4]; 71% (inactive) in test [5]; 80% in test [6] (setting [9]); 71% in test [6] (setting [10]). In test [2], the Her2 level is 91% (inactive). The differential viability (reversal) in test [6] (H69AR cells + 2 uM doxorubicin) was -9.05% (inactive). In addition, the inhibition was -3.25% (inactive) in test [7] and 3.49% (inactive) in test [8].
For `C1=Nc2c(NCc3ccccc3)ncnc2Oc2ccccc21`, the viability in test [1] was 83%; in test [3], 83% (inactive); in test [4], 80.6% (inactive); in test [5], 91.7% (inactive); in test [6] (setting [9]), 83.7%; in test [6] (setting [10]), 91.7%. Also, the Her2 level in test [2] is 84.5% (inactive). For the same molecule, the differential viability (reversal) in test [6] (H69AR cells + 2 uM doxorubicin) was 7.99% (inactive). The figures for the inhibition in test [7] and in test [8] were 2.13% (inactive) and 0.16% (inactive), respectively.
